Laboratory results: ChEMBL document CHEMBL2157895, “Selective Dual Inhibitors of the Cancer-Related Deubiquitylating Proteases USP7 and USP47” (ACS Med Chem Lett, 2012)
Activity calls are given as the source filed them. No cut-off for these calls is given here.

Legend:
Caspase-3 (Homo sapiens) = target: T1, Caspase-3 (Homo sapiens) (UniProt P42574); test: Inhibition of caspase 3 using DEVD-Rh110 as substrate incubated for 30 mins prior to substrate addition by fluorimetric analysis
T1 sequence (whole entry): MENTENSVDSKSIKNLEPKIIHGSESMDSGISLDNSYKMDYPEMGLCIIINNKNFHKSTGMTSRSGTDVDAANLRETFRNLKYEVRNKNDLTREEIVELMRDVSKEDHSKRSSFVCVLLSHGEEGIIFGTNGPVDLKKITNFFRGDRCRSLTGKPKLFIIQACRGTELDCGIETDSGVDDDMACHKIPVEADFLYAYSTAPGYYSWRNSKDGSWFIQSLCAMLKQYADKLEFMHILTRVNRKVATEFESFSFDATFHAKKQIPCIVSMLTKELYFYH

[1] = target: T2, Ubiquitin carboxyl-terminal hydrolase 21 (Homo sapiens) (UniProt Q9UK80); test: Inhibition of HIs6-tagged USP21 by Ub-CHOP reporter assay
T2 sequence (whole entry): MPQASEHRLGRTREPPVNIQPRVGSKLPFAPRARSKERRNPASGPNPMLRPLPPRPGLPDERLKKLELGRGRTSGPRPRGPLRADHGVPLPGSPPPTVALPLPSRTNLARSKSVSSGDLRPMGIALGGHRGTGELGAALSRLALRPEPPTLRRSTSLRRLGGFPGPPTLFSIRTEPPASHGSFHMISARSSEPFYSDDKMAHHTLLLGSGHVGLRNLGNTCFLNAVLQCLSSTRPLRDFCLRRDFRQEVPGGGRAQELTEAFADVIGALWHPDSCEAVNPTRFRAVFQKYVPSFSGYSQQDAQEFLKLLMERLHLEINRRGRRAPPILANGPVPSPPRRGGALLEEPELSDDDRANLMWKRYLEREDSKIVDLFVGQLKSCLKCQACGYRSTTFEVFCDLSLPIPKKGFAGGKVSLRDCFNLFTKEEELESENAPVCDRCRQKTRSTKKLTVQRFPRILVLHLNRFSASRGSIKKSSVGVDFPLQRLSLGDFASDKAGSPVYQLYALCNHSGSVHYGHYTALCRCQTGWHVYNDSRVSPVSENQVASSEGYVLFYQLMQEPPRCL

HCT-116 = test: Cytotoxicity against human HCT116 cells after 72 hrs; assay type: functional, cell-based
[2] = target: T3, Ubiquitin carboxyl-terminal hydrolase 7 (Homo sapiens, UniProt Q93009); test: Inhibition of USP7 in human HCT116 cells assessed as increase in p53 level at 30 uM incubated up to 48 hrs by Western blot analysis relative to control; assay type: cell-based; conditions: HCT-116
T3 sequence (Q93009 whole entry, looked up): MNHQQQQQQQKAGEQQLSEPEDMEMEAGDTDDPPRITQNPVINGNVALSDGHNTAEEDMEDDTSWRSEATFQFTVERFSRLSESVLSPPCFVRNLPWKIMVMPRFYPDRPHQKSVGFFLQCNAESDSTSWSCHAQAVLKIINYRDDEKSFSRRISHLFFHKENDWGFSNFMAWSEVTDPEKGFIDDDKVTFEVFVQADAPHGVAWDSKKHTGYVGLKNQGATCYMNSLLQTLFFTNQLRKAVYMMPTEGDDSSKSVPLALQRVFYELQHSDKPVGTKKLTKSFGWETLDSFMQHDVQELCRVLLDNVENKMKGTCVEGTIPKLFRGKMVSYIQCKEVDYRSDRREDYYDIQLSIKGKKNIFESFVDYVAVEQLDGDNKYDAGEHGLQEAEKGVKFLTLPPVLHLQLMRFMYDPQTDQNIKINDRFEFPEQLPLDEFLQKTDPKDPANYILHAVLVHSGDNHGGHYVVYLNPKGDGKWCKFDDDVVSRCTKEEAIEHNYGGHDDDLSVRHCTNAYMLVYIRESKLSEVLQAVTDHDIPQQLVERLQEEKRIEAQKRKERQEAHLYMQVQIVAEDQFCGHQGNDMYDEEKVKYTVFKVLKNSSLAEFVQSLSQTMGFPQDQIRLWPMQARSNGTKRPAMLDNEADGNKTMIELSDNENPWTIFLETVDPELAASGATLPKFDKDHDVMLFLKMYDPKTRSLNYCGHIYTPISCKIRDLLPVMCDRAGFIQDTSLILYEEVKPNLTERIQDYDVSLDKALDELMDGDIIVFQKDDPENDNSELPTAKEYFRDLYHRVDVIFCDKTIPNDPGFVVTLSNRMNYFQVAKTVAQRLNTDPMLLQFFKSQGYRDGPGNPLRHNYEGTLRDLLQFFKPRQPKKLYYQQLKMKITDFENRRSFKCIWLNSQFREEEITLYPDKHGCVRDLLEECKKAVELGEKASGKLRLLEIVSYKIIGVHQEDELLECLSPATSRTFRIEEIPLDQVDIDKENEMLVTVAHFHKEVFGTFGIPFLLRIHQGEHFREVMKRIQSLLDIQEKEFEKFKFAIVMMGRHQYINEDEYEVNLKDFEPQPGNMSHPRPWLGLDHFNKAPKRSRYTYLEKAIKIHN
Outline: (§1)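 HCT-116 human colon cancer cells were incubated with 30 μM compound or with vehicle (0.3% DMSO). Lysates were separated by SDS-PAGE and Western blotted with antibodies to p53 and p21, with actin as the loading standard. Treated cells were compared with DMSO controls.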

[3] = target: T3, Ubiquitin carboxyl-terminal hydrolase 7; test: Inhibition of USP7 in human HCT116 cells assessed as increase in p21 level at 30 uM incubated up to 48 hrs by Western blot analysis relative to control; assay type: cell-based; conditions: HCT-116; outline: as §1
[4] = target: T4, Ubiquitin carboxyl-terminal hydrolase 47 (Homo sapiens) (UniProt Q96K76); test: Inhibition of USP47 in human HeLa cells assessed as polymerase-beta degradation; assay type: cell-based
T4 sequence (whole entry): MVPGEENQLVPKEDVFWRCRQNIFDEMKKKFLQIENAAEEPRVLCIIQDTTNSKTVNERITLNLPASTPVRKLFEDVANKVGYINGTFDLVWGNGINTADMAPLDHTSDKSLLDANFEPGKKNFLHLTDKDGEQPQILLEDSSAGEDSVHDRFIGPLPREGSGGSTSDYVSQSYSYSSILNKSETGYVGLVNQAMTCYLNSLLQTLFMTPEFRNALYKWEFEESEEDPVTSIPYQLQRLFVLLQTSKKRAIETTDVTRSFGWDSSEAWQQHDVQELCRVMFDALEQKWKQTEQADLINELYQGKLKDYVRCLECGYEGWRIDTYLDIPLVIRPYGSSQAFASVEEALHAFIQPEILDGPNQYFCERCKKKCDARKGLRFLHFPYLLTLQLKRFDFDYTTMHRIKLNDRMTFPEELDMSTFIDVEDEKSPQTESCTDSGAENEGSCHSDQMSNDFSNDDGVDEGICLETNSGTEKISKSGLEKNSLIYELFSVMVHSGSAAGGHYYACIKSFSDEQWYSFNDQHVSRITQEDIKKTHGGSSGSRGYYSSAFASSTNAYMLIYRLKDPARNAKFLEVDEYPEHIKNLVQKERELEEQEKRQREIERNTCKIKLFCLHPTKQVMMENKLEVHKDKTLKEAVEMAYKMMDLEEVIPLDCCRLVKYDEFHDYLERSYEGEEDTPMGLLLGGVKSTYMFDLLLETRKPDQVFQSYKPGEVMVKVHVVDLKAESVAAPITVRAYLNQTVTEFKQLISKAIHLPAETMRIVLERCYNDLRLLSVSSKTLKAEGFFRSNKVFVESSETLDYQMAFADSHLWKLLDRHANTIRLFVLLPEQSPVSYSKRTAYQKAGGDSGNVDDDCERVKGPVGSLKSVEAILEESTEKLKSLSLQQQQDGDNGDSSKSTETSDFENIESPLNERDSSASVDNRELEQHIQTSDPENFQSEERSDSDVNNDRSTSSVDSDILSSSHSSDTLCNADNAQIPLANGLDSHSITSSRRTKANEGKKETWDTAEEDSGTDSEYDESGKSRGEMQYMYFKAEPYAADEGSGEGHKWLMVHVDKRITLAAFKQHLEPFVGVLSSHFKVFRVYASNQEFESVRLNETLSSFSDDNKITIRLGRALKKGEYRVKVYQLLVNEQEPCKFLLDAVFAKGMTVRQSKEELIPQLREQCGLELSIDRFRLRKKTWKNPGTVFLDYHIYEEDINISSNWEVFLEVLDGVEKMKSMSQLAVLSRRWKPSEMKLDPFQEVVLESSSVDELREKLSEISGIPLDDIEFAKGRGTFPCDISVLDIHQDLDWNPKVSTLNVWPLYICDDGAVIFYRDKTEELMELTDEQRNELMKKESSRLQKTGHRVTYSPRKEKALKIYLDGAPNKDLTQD

inhibition (Caspase-3 (Homo sapiens)): inactive
inhibition [1]: inactive
inhibition [2]: Active
inhibition [3]: Active
inhibition [4]: Active
SMILES: CS(=O)(=O)c1ccc(NC(=O)c2cc(C#N)c(Sc3c(Cl)cncc3Cl)s2)cc1
Activity (HCT-116): Active
